Results taken from ChEMBL document CHEMBL5034002, “Benzoheterocyclic Oxime Carbamates Active against Mycobacterium tuberculosis: Synthesis, Structure-Activity Relationship, Metabolism, and Biology Triaging” (J Med Chem, 2021).
Converted amounts (≈) assume the structure as drawn. The source made the active and inactive calls. The rule behind the calls is not given here.

Experiments:
[1] = test system: Mycobacterium tuberculosis; test: Antitubercular activity against Mycobacterium tuberculosis H37RvMA incubated for 14 days in GAST/FE medium by Alamar blue assay; assay type: functional; settings: 336 h, time 14 day
Outline: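 Mtb H37RvMa grown in GAST/Fe medium, 14 day incubation with compound, growth read by Alamar Blue.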

CHO = test: Cytotoxicity against CHO cells; assay type: cell-based; settings: Cricetulus griseus
Outline: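 Cytotoxicity measured on Chinese hamster ovary (CHO) cells.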

[2] = Kinetic solubility of the compound in pH 6.5; assay type: physicochemical; settings: buffer, read-out: Kinetic_solubility
[3] = test system: Mycobacterium tuberculosis; test: Antitubercular activity against Mycobacterium tuberculosis H37RvMA infected in THP-1 cells assessed as intracellular bacterial growth at 10 uM measured over 6 days; assay type: functional, organism-based; settings: time 6.0 day
Outline: (§1)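 THP-1 macrophages infected in vitro with Mtb H37RvMa, then treated with compound over 6 days (10 μM, or increasing concentrations up to 80 μM). Intracellular bacterial growth was compared with untreated control at day 6 post treatment by one-way ANOVA with Dunnett's test.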

[4] = test system: Mycobacterium tuberculosis; test: Antitubercular activity against Mycobacterium tuberculosis H37RvMA infected in THP-1 cells assessed as intracellular bacterial growth measured over 6 days; assay type: functional, organism-based; settings: dose 10-80 µM, time 6.0 day; outline: as §1
[5] = test system: Mycobacterium tuberculosis; test: Antitubercular activity against Mycobacterium tuberculosis H37RvMA infected in THP-1 cells assessed as intracellular bacterial growth at 80 uM measured over 6 days; assay type: functional, organism-based; settings: time 6.0 day; outline: as §1
[6] = test system: Mycobacterium tuberculosis; test: Drug degradation in Mycobacterium tuberculosis H37RvMA assessed as compound hydrolysis at 0.1 uM incubated over 96 hrs by LC-MS/MS analysis; assay type: functional, organism-based
Outline: (§2)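 Compound at 0.1 μM in 7H9/OADC medium was added to log-phase Mtb H37RvMa culture and sampled over 96 h, earliest at 3 h. Controls were heat-killed culture and sterile medium. Analysis by LC-MS/MS as analyte/internal standard peak area ratio, expressed as % of mean time-zero ratio. One-way ANOVA with Dunnett's test against medium control at each time point.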

Pseudomonas aeruginosa = test: Antibacterial activity against Pseudomonas aeruginosa ATCC 27853; assay type: functional
[7] = Stability in rat liver microsomes assessed as compound remaining after 30 mins; assay type: ADME, Microsome; settings: read-out: Stability
Escherichia coli = test: Antibacterial activity against Escherichia coli ATCC 25922; assay type: functional
Klebsiella pneumoniae = test: Antibacterial activity against Klebsiella pneumoniae BAA-1705; assay type: functional; settings: ATCC BAA-1705
[8] = Stability in mouse liver microsomes assessed as compound remaining after 30 mins; assay type: ADME, Microsome; settings: read-out: Stability
[9] = Stability in human liver microsomes assessed as compound remaining after 30 mins; assay type: ADME, Microsome; settings: read-out: Stability
Enterobacter cloacae = test: Antibacterial activity against Enterobacter cloacae; assay type: functional
Staphylococcus aureus = test: Antibacterial activity against Staphylococcus aureus ATCC 25923; assay type: functional
Acinetobacter baumannii = test: Antibacterial activity against Acinetobacter baumannii ATCC 19606; assay type: functional
[10] = test system: Mycobacterium tuberculosis; test: Antitubercular activity against Mycobacterium tuberculosis H37RvMA incubated for 14 days in 7H9/OHADC medium by Alamar blue assay; assay type: functional; settings: 336 h, time 14 day
[11] = target: Voltage-gated inwardly rectifying potassium channel KCNH2 (Homo sapiens, UniProt Q12809); test: Inhibition of human ERG by Ionworks electrophysiology assay
Sequence of Voltage-gated inwardly rectifying potassium channel KCNH2 (Q12809 whole entry): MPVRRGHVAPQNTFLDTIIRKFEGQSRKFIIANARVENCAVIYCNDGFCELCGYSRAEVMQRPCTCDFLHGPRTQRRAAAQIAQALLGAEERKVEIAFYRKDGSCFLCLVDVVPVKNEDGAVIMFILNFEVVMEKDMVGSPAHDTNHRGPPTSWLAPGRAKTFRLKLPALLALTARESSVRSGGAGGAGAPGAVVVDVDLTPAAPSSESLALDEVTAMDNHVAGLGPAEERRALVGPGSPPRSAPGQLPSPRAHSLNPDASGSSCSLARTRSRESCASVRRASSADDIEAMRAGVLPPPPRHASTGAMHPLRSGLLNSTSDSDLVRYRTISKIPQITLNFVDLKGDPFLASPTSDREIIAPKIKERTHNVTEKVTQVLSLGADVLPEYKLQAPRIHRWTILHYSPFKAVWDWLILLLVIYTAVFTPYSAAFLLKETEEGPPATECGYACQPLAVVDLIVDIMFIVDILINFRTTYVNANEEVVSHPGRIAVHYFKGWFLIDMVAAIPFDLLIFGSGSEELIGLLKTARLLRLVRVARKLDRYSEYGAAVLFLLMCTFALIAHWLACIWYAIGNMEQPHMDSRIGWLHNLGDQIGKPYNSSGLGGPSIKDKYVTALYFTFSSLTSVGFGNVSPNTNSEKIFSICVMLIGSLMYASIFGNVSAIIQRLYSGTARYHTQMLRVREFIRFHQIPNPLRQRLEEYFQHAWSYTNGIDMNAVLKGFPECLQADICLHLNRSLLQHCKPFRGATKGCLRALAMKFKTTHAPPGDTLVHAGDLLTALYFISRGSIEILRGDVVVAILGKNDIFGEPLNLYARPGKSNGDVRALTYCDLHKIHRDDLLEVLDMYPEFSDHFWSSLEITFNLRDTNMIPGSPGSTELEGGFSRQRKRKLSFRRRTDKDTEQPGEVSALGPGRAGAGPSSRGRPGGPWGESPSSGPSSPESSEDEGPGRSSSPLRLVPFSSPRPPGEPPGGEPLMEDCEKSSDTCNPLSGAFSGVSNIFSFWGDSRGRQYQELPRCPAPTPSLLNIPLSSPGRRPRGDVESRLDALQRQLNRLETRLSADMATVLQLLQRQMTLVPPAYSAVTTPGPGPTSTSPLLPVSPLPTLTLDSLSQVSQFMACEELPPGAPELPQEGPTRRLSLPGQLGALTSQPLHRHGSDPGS
Outline: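 hERG inhibition measured by electrophysiology on IonWorks HT.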

[12] = Stability in human liver S9 fraction assessed as compound remaining after 40 mins; assay type: ADME, subcellular; settings: read-out: Stability
[13] = test system: Mycobacterium tuberculosis; test: Drug degradation in Mycobacterium tuberculosis H37RvMA at 0.1 uM incubated over 96 hrs by LC-MS/MS analysis; assay type: functional, organism-based; outline: as §2

Structure (SMILES)	MIC [1] [µM]	IC50 (CHO) [µM]	other results
Cc1ccc2nc(/C(C#N)=N/OS(=O)(=O)N(C)C)oc2c1	5 (≈ 1.54 µg/mL)	–	–
Cc1cnc(/C(=N\O)c2nc3ccccc3s2)s1	3.13 (≈ 0.862 µg/mL)	29	–
CC(=O)Nc1ccc2nc(/C(C#N)=N/OC(=O)N(C)C)oc2c1	5.2 (≈ 1.64 µg/mL)	> 100	–
O/N=C(\c1ccc2ncsc2c1)c1nc2ccccc2s1	> 125	> 50	–
N#C/C(=N\OCc1ccncc1)c1nc2ccccc2s1	20 (≈ 5.89 µg/mL)	–	–
CN(C)C(=O)O/N=C(\C#N)c1nc2ccc(F)cc2o1	< 0.24	> 100	–
N#C/C(=N\O)c1ccccn1	> 50	–	solubility kinetic [2]: 202 µM (≈ 29.7 µg/mL)
O/N=C(/c1nc2ccccc2s1)C(F)(F)F	37 (≈ 9.11 µg/mL)	–	–
CN(C)C(=O)O/N=C(\C#N)c1nc2ccc(Cl)cc2o1	< 0.24	> 100	Activity [3]: inactive; Activity [4]: Dose-Dependent Effect; Activity [5]: Active; Drug degradation [6]: Unstable
[O-][n+]1onc(-c2nc3ccccc3s2)c1-c1nc2ccccc2s1	> 50	–	solubility kinetic [2]: < 5 µM
Cc1nc(/C(=N\O)c2nc3ccccc3s2)no1	> 160	–	–
N#C/C(=N\OCc1ccccn1)c1nc2ccccc2s1	> 160	–	–
CN(C)C(=O)O/N=C(\C#N)c1nc2ccc([N+](=O)[O-])cc2o1	< 0.24	46.8	–
O/N=C(\c1nnc(C(F)(F)F)s1)c1nc2ccccc2s1	0.78 (≈ 0.258 µg/mL)	15.6	MIC (Pseudomonas aeruginosa): > 125 µM; remaining at 0.5 h [7]: 86%; MIC (Escherichia coli): > 125 µM; MIC (Klebsiella pneumoniae): > 125 µM; remaining at 0.5 h [8]: 71%; remaining at 0.5 h [9]: > 99%; MIC (Enterobacter cloacae): > 125 µM; solubility kinetic [2]: 67 µM (≈ 22.1 µg/mL); MIC (Staphylococcus aureus): > 125 µM; MIC (Acinetobacter baumannii): > 125 µM; MIC [10]: 1.2 µM (≈ 0.396 µg/mL)
CN(C)C(=O)O/N=C(\C#N)c1nc2ccc(C(F)(F)F)cc2o1	< 0.24	46.3	–
N#C/C(=N\O)c1nc2ccccc2s1	> 160	> 100	–
O/N=C/c1nc2ccccc2s1	> 160	–	–
CS(=O)(=O)O/N=C(\C#N)c1nc2ccccc2s1	0.5 (≈ 0.141 µg/mL)	–	–
Nc1nonc1-c1nc2ccccc2s1	> 50	–	solubility kinetic [2]: 5 µM (≈ 1.09 µg/mL)
CN(C)S(=O)(=O)O/N=C(\C#N)c1nc2ccccc2s1	0.3 (≈ 0.0931 µg/mL)	91.3	–
O/N=C(\c1ccccc1)c1nc2ccccc2s1	> 50	> 100	–
Cc1nnc(/C(=N\O)c2nc3ccccc3s2)o1	160 (≈ 41.6 µg/mL)	–	–
N#C/C(=N\[O-])c1ccccc1.[Na+]	> 50	–	solubility kinetic [2]: 56 µM
CN(C)C(=O)O/N=C(\C#N)c1nc2ccc(Br)cc2o1	< 0.24	> 100	–
Cc1ccc2nc(/C(C#N)=N/OC(=O)N(C)C)oc2c1	< 0.16	> 100	Activity [3]: inactive
CN(C)C(=O)CO/N=C(\C#N)c1nc2ccccc2s1	> 160	–	–
N#C/C(=N\OCc1ccccc1)c1nc2ccccc2s1	20 (≈ 5.87 µg/mL)	–	–
CN(C)C(=O)O/N=C(\C#N)c1ccccc1	9.4 (≈ 2.04 µg/mL)	–	–

Structure (SMILES)	MIC [1] [µM]	IC50 (CHO) [µM]	other results
CN(C)C(=O)O/N=C(\C#N)c1nc2ccccc2s1	< 0.16	> 100	–
CN(C)C(=O)O/N=C(\C#N)c1ccccn1	9.4 (≈ 2.05 µg/mL)	–	solubility kinetic [2]: 175 µM (≈ 38.2 µg/mL)
Cc1nnc(/C(=N\O)c2nc3ccccc3s2)s1	2.5 (≈ 0.691 µg/mL)	38	–
N#C/C(=N\O)c1nc2ccccc2o1	> 160	–	Activity [3]: inactive
CO/N=C(\C#N)c1nc2ccccc2s1	160 (≈ 34.8 µg/mL)	–	–
CO[C@H]1/C=C/O[C@@]2(C)Oc3c(C)c(O)c4c(O)c(c(/C=N/N5CCN(C)CC5)c(O)c4c3C2=O)NC(=O)/C(C)=C\C=C\[C@H](C)[C@H](O)[C@@H](C)[C@@H](O)[C@@H](C)[C@H](OC(C)=O)[C@@H]1C [RIFAMPIN]	0.009 (≈ 0.00741 µg/mL)	–	–
Cc1cccc2oc(/C(C#N)=N/OC(=O)N(C)C)nc12	< 0.24	> 100	–
O/N=C(/c1nc2ccccc2s1)C1CCCC1	> 125	83.5	–
CON=C(c1nc2ccccc2s1)c1nc2ccccc2s1	> 125	> 50	–
COC(=O)c1ccc2nc(/C(C#N)=N/OC(=O)N(C)C)oc2c1	< 0.24	7.05	–
CCCO/N=C(\C#N)c1nc2ccccc2s1	> 160	–	–
O/N=C(\c1cnco1)c1nc2ccccc2s1	50 (≈ 12.3 µg/mL)	> 100	–
CN(C)C(=O)O/N=C(\C#N)c1nc2ccccc2[nH]1	9.4 (≈ 2.42 µg/mL)	–	solubility kinetic [2]: 29 µM (≈ 7.46 µg/mL)
O/N=C(\c1cnccn1)c1nc2ccccc2s1	3.6 (≈ 0.923 µg/mL)	11.7	–
ON=C(c1nc2ccccc2s1)c1nc2ccccc2s1	0.8 (≈ 0.249 µg/mL)	> 100	–
CN(C)C(=O)O/N=C(\C#N)c1nc2cc(F)ccc2o1	< 0.24	–	–
CN(C)C(=O)O/N=C(\C#N)c1nc2ccccc2o1	0.3 (≈ 0.0775 µg/mL)	> 100	MIC (Pseudomonas aeruginosa): > 125 µM; remaining at 0.5 h [7]: 98%; Activity [3]: inactive; MIC (Escherichia coli): > 125 µM; MIC (Klebsiella pneumoniae): > 125 µM; remaining at 0.5 h [8]: > 99%; remaining at 0.5 h [9]: > 99%; MIC (Enterobacter cloacae): > 125 µM; solubility kinetic [2]: 18 µM (≈ 4.65 µg/mL); MIC (Staphylococcus aureus): > 125 µM; IC50 [11]: > 33 µM; remaining at 40 min [12]: 60%; MIC (Acinetobacter baumannii): > 125 µM; Drug degradation [13]: Unstable; MIC [10]: 0.6 µM (≈ 0.155 µg/mL)
CN(C)C(=O)O/N=C(\C#N)c1nc2cc(Cl)ccc2o1	< 0.24	> 100	–
Cc1ccc2oc(/C(C#N)=N/OC(=O)N(C)C)nc2c1	< 0.24	> 100	–
N#C/C(=N\OCc1cccnc1)c1nc2ccccc2s1	> 160	–	–
Cc1ccc2nc(/C(C#N)=N/O)oc2c1	> 160	> 100	Activity [3]: inactive; Drug degradation [13]: Unstable
NNC(=O)c1ccncc1 [ISONIAZID]	0.14 (≈ 0.0192 µg/mL)	–	–
CN(C)C(=O)O/N=C(\C#N)c1nc2cc(Br)ccc2o1	< 0.24	–	–
O/N=C(/c1nc2ccccc2s1)C1CCCCC1	> 125	51.6	–
OC(O)(c1nc2ccccc2s1)C(F)(F)F	> 50	–	solubility kinetic [2]: 184 µM (≈ 45.9 µg/mL)
C/C(=N\O)c1nc2ccccc2s1	> 125	> 100	–
CCOC(=O)CO/N=C(\C#N)c1nc2ccccc2s1	> 160	–	–
